Measured values as given in ChEMBL document CHEMBL4004837, “Synthesis and Characterization of Urofuranoic Acids: In Vivo Metabolism of 2-(2-Carboxyethyl)-4-methyl-5-propylfuran-3-carboxylic Acid (CMPF) and Effects on in Vitro Insulin Secretion” (J Med Chem, 2017).

Experiments:
Plasma [1] = assay: Plasma concentration in human; format: ADME, cell-free
[2] = Drug excretion in human urine assessed as CMPF formation; format: ADME
[3] = Initial plasma concentration in mouse at 1 mg/kg, iv; format: ADME, organism-based
How it was run: (§1)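 Mouse pharmacokinetics after single intravenous CMPF dosing at 1 or 3 mg/kg. Plasma exposure was followed over time to derive AUC, C0, terminal half-life, clearance and volume of distribution.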

[4] = Volume of distribution in mouse at 1 mg/kg, iv; format: ADME, organism-based; details: in vivo; how it was run: as §1
[5] = Volume of distribution in mouse at 3 mg/kg, iv; format: ADME, organism-based; details: in vivo; how it was run: as §1
[6] = (§2) Drug metabolism in CD1 mouse adipose assessed as loss of C2 carboxyl during fragmentation at 6 mg/kg, ip dosed once daily for 3 days followed by dosing of 1:1 mixtures of 2-(2-(Carboxy-13C)ethyl)-4-methyl-5-propylfuran-3-carboxylic-2-13C Acid and test compound on day 4 and 5 measured 1 hr post dose on day 5 by HPLC-MS analysis; format: ADME, organism-based, Adipose tissue; details: in vivo
How it was run: (§3)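 Mice received CMPF 6 mg/kg intraperitoneally for three days, then 1:1 labeled/unlabeled CMPF mixtures on days four and five. On day five they were euthanized 1 h post-dose, and plasma, adipose, muscle and liver were collected. Samples were analysed by HPLC-MS, with MS/MS of product ions. Metabolites were identified by the distinctive isotope patterns from the 1:1 label mixture.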

[7] = as §2, with “muscle” for “adipose”; format: ADME, organism-based, Muscle tissue; details: in vivo; how it was run: as §3
Plasma [8] = assay: as §2, with “plasma” for “adipose”, “2-(2-Carboxyethyl)-4-methyl-5-propyl-(3-13C-furan)-3-13Ccarboxylate” for “2-(2-(Carboxy-13C)ethyl)-4-methyl-5-propylfuran-3-carboxylic-2-13C Acid”; format: ADME, organism-based; details: in vivo
How it was run: (§4)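 CMPF given 6 mg/kg i.p. once daily for three days. On days four and five, 1:1 mixtures of stable-isotope-labelled and unlabelled CMPF were dosed. Mice were killed 1 h after the day-five dose. Plasma, adipose, muscle and liver were collected and analysed by HPLC-MS (MS/MS for product ions). Metabolites were identified by their distinctive isotope patterns from the labelled/unlabelled mixture.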

Liver [9] = assay: as §2, with “liver” for “adipose”, “2-(2-Carboxyethyl)-4-methyl-5-propyl-(3-13C-furan)-3-13Ccarboxylate” for “2-(2-(Carboxy-13C)ethyl)-4-methyl-5-propylfuran-3-carboxylic-2-13C Acid”; format: ADME, organism-based; details: in vivo; how it was run: as §3
[10] = Suppression of high glucose stimulated insulin secretion in mouse pancreatic islets at 200 uM treated for 24 hrs followed by glucose stimulation for 20 mins by HTRF assay relative to control; format: ADME, cell-based; details: pancreatic islet
How it was run: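 Mouse islet screening assay in high-glucose (20 mM) medium with compounds at 200 µM. Insulin secretion is expressed as fold change relative to vehicle. Mean of n = 4 experiments with SEM; significance by Student's t-test, p ≤ 0.05.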

Plasma [11] = assay: (§5) Drug metabolism in CD1 mouse plasma assessed as glycerol conjugate formation at 6 mg/kg, ip dosed once daily for 3 days followed by dosing of 1:1 mixtures of 2-(2-Carboxyethyl)-4-methyl-5-(1-propyl-1-13C)furan-3-carboxylic Acid and test compound on day 4 and 5 measured 1 hr post dose on day 5 by HPLC-MS analysis; format: ADME, organism-based; details: in vivo; how it was run: as §4
[12] = as §5, with “muscle” for “plasma”; format: ADME, organism-based, Muscle tissue; details: in vivo; how it was run: as §3
[13] = as §5, with “adipose” for “plasma”; format: ADME, organism-based, Adipose tissue; details: in vivo; how it was run: as §3
[14] = as §5, with “adipose” for “plasma”, “monoacylglycerol” for “glycerol”; format: ADME, organism-based, Adipose tissue; details: in vivo; how it was run: as §3
[15] = as §5, with “muscle” for “plasma”, “diacylglycerol” for “glycerol”; format: ADME, organism-based, Muscle tissue; details: in vivo; how it was run: as §3
[16] = as §5, with “muscle” for “plasma”, “oxidative metabolites” for “glycerol conjugate”; format: ADME, organism-based, Muscle tissue; details: in vivo; how it was run: as §4
Liver [17] = assay: as §5, with “liver” for “plasma”, “oxidative metabolites” for “glycerol conjugate”; format: ADME, organism-based; details: in vivo; how it was run: as §3
Liver [18] = assay: (§6) Drug metabolism in CD1 mouse liver assessed as monoacylglycerol conjugate formation at 6 mg/kg, ip dosed once daily for 3 days followed by dosing of 1:1 mixtures of 2-(2-(Carboxy-13C)ethyl)-4-methyl-5-propylfuran-3-carboxylic-2-13C Acid and test compound on day 4 and 5 measured 1 hr post dose on day 5 by HPLC-MS analysis; format: ADME, organism-based; details: in vivo; how it was run: as §3
[19] = as §6, with “adipose” for “liver”, “diacylglycerol” for “monoacylglycerol”; format: ADME, organism-based, Adipose tissue; details: in vivo; how it was run: as §3
Liver [20] = assay: as §6, with “2-(2-Carboxyethyl)-4-methyl-5-propyl-(3-13C-furan)-3-13Ccarboxylateand” for “2-(2-(Carboxy-13C)ethyl)-4-methyl-5-propylfuran-3-carboxylic-2-13C Acid and”; format: ADME, organism-based; details: in vivo; how it was run: as §3
[21] = (§7) Drug metabolism in CD1 mouse adipose assessed as monoacylglycerol conjugate formation at 6 mg/kg, ip dosed once daily for 3 days followed by dosing of 1:1 mixtures of 2-(2-Carboxyethyl)-4-methyl-5-propyl-(3-13C-furan)-3-13Ccarboxylateand test compound on day 4 and 5 measured 1 hr post dose on day 5 by HPLC-MS analysis; format: ADME, organism-based, Adipose tissue; details: in vivo; how it was run: as §3
Liver [22] = assay: as §7, with “liver” for “adipose”, “diacylglycerol” for “monoacylglycerol”; format: ADME, organism-based; details: in vivo; how it was run: as §3
[23] = as §7, with “diacylglycerol” for “monoacylglycerol”; format: ADME, organism-based, Adipose tissue; details: in vivo; how it was run: as §3
Plasma [24] = assay: as §7, with “plasma” for “adipose”, “oxidative metabolites” for “monoacylglycerol conjugate”; format: ADME, organism-based; details: in vivo; how it was run: as §4
[25] = Effect on insulin content in KCl-stimulated mouse pancreatic islet at 200 uM incubated for 24 hrs followed by KCl stimulation for 20 mins by HTRF assay; format: ADME, cell-based
How it was run: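 Mouse islets treated with compounds at 200 µM. Insulin secretion was then measured under low- and high-glucose GSIS conditions and under KCl stimulation, and intracellular insulin content was measured. Mean of n = 4-5 experiments with SEM.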

[26] = Suppression of glucose stimulated insulin secretion in mouse pancreatic islet at 200 uM incubated for 24 hrs followed by glucose stimulation for 20 mins by HTRF assay relative to control

concentration (Plasma [1]): 20 to 40 µM | Drug excretion [2]: 1 to 5 mg/day | C0 [3]: 53.3 µM | Vd [4]: 0.2 L/kg | Vd [5]: 0.2 L/kg | Drug metabolism [6]: Metabolite_Detected | Drug metabolism [7]: Metabolite_Detected | Drug metabolism (Plasma [8]): Metabolite_Detected | Drug metabolism (Liver [9]): Metabolite_Detected | Drug metabolism (Plasma [11]): Metabolite_Notdetected | Drug metabolism [12]: Metabolite_Notdetected | Drug metabolism [13]: Metabolite_Notdetected | Drug metabolism [14]: Metabolite_Notdetected | Drug metabolism [15]: Metabolite_Notdetected | Drug metabolism [16]: Metabolite_Notdetected | Drug metabolism (Liver [17]): Metabolite_Notdetected | Drug metabolism (Liver [18]): Metabolite_Notdetected | Drug metabolism [19]: Metabolite_Notdetected | Drug metabolism (Liver [20]): Metabolite_Notdetected | Drug metabolism [21]: Metabolite_Notdetected | Drug metabolism (Liver [22]): Metabolite_Notdetected | Drug metabolism [23]: Metabolite_Notdetected | Drug metabolism (Plasma [24]): Metabolite_Notdetected
SMILES: CCCc1oc(CCC(=O)O)c(C(=O)O)c1C
Activity [10]: Toxic | Activity [25]: Non-Toxic | Activity [26]: Toxic
